Converted amounts (≈) assume the structure as drawn. The source made the active and inactive calls. The calls are words filed in the database; no cut-off is given here.
Legend:
[1] = Stability in rat plasma assessed as compound remaining after 30 mins relative to basal level; assay type: ADME, cell-free; conditions: read-out: Stability
Outline: (§1)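 Compound was incubated in heparinized plasma at 37 °C for 2 h. Samples taken at various time points were quenched with acetonitrile, dried under nitrogen and reconstituted in methanol/water 20:80. Intact compound was quantified by LC/MS.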

[2] = Stability in mouse plasma assessed as compound remaining after 60 mins relative to basal level; assay type: ADME, cell-free; conditions: read-out: Stability; outline: as §1
Homo sapiens [3] = organism: Homo sapiens; assay: Stability in human plasma assessed as compound remaining after 5 mins relative to basal level
U-87MG ATCC [4] = assay: Antitumor activity against human U87MG cells xenografted in nude mouse assessed as tumor growth inhibition administered iv once weekly; assay type: functional
Outline: (§2)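 U87MG glioma xenografts in nude mice were staged and randomized (n = 10). Dosing was iv once weekly in D5W (days 0, 6 or days 0, 6, 13), with vehicle controls. Tumor volume was measured twice weekly.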

[5] = Stability in mouse plasma assessed as compound remaining after 15 mins relative to basal level; assay type: ADME, cell-free; conditions: read-out: Stability; outline: as §1
[6] = Inhibition of PI3K
Homo sapiens [7] = organism: Homo sapiens; assay: Stability in human plasma assessed as compound remaining after 30 mins relative to basal level
Plasma = assay: Stability in mouse plasma in presence of esterase inhibitor sodium fluoride; assay type: ADME, cell-free
Outline: (§3)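 Compound was incubated in nude mouse plasma or whole blood at 37 °C for 2 h, with heparin or sodium fluoride/EDTA as anticoagulant. Time-point samples were quenched with acetonitrile, dried, reconstituted and analysed by LC/MS for parent and hydrolysis products.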

[8] = molecular target: Serine/threonine-protein kinase mTOR (Homo sapiens) (UniProt P42345); assay: Inhibition of mTOR
[9] = Stability in nude mouse liver microsomes assessed as compound remaining after 30 mins; assay type: ADME, Microsome; conditions: read-out: Stability
Outline: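 Female nude mouse liver microsomes were incubated with compound for 30 min at 37 °C, with NADPH dependence examined. Remaining parent and hydrolysis products were measured.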

[10] = Solubility in water; assay type: physicochemical
U-87MG ATCC [11] = assay: Antitumor activity against human U87MG cells xenografted in nude mouse assessed as inhibition of S6K phosphorylation at 15 mg/kg, iv administered as single dose measured after 2 hrs; assay type: functional, organism-based; parameters: dose 15 mg/kg
[12] = Stability in rat plasma assessed as compound remaining after 120 mins relative to basal level; assay type: ADME, cell-free; conditions: read-out: Stability; outline: as §1
Homo sapiens [13] = organism: Homo sapiens; assay: Stability in human plasma assessed as compound remaining after 90 mins relative to basal level
[14] = Stability in mouse plasma assessed as compound remaining after 120 mins relative to basal level; assay type: ADME, cell-free; conditions: read-out: Stability; outline: as §1
[15] = Stability in nude mouse whole blood assessed as 8-((4S,4aR,6aS,7S,9aR,E)-5-(carboxyoxy)-1-(((3-(dimethylamino)propyl)(methyl)amino)methylene)-11-hydroxy-4-(methoxymethyl)-4a-methyl-2,10-dioxo-1,2,4,4a,5,6,6a,7,8,9,9a,10-dodecahydroindeno[4,5-h]isochromen-7-yloxy)-8-oxooctanoic acid formation; assay type: ADME, tissue-based; outline: as §3
[16] = Stability in rat plasma assessed as compound remaining after 5 mins relative to basal level; assay type: ADME, cell-free; conditions: read-out: Stability; outline: as §1
U-87MG ATCC [17] = assay: Antitumor activity against human U87MG cells xenografted in nude mouse assessed as inhibition of AKT S473 phosphorylation at 15 mg/kg, iv administered as single dose measured after 2 hrs; assay type: functional, organism-based; parameters: dose 15 mg/kg
Outline: (§4)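 Nude mice bearing U87MG tumors got a single iv dose. Tumors were excised 2 h later and analysed by Western blot for phosphoproteins (AKT S473, T308) against vehicle-treated controls.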

[18] = Stability in rat plasma assessed as compound remaining after 60 mins relative to basal level; assay type: ADME, cell-free; conditions: read-out: Stability; outline: as §1
A498 [19] = assay: Antitumor activity against human A498 cells xenografted in nude mouse assessed as tumor growth inhibition at 30 mg/kg, iv once weekly
[20] = Stability in rat plasma assessed as compound remaining after 90 mins relative to basal level; assay type: ADME, cell-free; conditions: read-out: Stability; outline: as §1
U-87MG ATCC [21] = assay: Antitumor activity against human U87MG cells xenografted in nude mouse assessed as inhibition of AKT T308 phosphorylation at 15 mg/kg, iv administered as single dose measured after 2 hrs; assay type: functional, organism-based; parameters: dose 15 mg/kg; outline: as §4
Homo sapiens [22] = organism: Homo sapiens; assay: Stability in human plasma assessed as compound remaining after 60 mins relative to basal level
HT-29 = assay: Antitumor activity against human HT-29 cells xenografted in nude mouse assessed as tumor growth inhibition at 15 mg/kg, iv once weekly; assay type: functional, organism-based; parameters: dose 15 mg/kg
Outline: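 Nude mice bearing HT29 colon xenografts were randomized into groups (n = 10) and dosed iv once weekly. Agents were in 5% dextrose in water, or in 4% ethanol/5% polysorbate 80/5% PEG400 for the rapamycin-type agent. Tumor growth was monitored against vehicle.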

[23] = Stability in mouse plasma assessed as compound remaining after 5 mins relative to basal level; assay type: ADME, cell-free; conditions: read-out: Stability; outline: as §1
[24] = Stability in nude mouse whole blood assessed as release of (4S,4aR,6aS,7S,9aR,E)-1-(((3-(dimethylamino)propyl)(methyl)amino)methylene)-7,11-dihydroxy-4-(methoxymethyl)-4a-methyl-2,10-dioxo-1,2,4,4a,5,6,6a,7,8,9,9a,10-dodecahydroindeno[4,5-h]isochromen-5-yl hydrogen carbonate; assay type: ADME, tissue-based; outline: as §3
U-87MG ATCC [25] = assay: Antitumor activity against human U87MG cells xenografted in nude mouse assessed as tumor growth inhibition at 3 mg/kg, iv once weekly; assay type: functional, organism-based; parameters: dose 3 mg/kg; outline: as §2
U-87MG ATCC [26] = assay: Antitumor activity against human U87MG cells xenografted in nude mouse assessed as tumor growth inhibition at 5 mg/kg, iv once weekly; assay type: functional, organism-based; parameters: dose 5 mg/kg; outline: as §2
[27] = Stability in nude mouse whole blood assessed as rapamycin formation; assay type: ADME, tissue-based; outline: as §3
[28] = Stability in human liver microsomes assessed as compound remaining after 30 mins; assay type: ADME, Microsome; conditions: read-out: Stability
Outline: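 Compound (10 μM) was incubated with human liver microsomes (1 mg/mL) at 37 °C for 30 min, alongside buffer (pH 7.4) and boiled-microsome controls. NADPH dependence was examined. Reactions were quenched with 3 volumes of cold acetonitrile.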

[29] = Stability in rat plasma assessed as compound remaining after 15 mins relative to basal level; assay type: ADME, cell-free; conditions: read-out: Stability; outline: as §1
Homo sapiens [30] = organism: Homo sapiens; assay: Stability in human plasma assessed as compound remaining after 120 mins relative to basal level
[31] = Stability in mouse plasma assessed as compound remaining after 30 mins relative to basal level; assay type: ADME, cell-free; conditions: read-out: Stability; outline: as §1
Homo sapiens [32] = organism: Homo sapiens; assay: Stability in human plasma assessed as compound remaining after 15 mins relative to basal level
[33] = Stability in mouse plasma assessed as compound remaining after 90 mins relative to basal level; assay type: ADME, cell-free; conditions: read-out: Stability; outline: as §1
U-87MG ATCC [34] = assay: Antitumor activity against human U87MG cells xenografted in nude mouse assessed as inhibition of AKT S473 phosphorylation at 10 mg/kg, iv administered as single dose measured after 2 hrs; assay type: functional, organism-based; parameters: dose 10 mg/kg; outline: as §4
A498 [35] = assay: Antitumor activity against human A498 cells xenografted in nude mouse assessed as tumor growth inhibition at 25 mg/kg, iv once weekly
U-87MG ATCC [36] = assay: Antitumor activity against human U87MG cells xenografted in nude mouse assessed as inhibition of AKT T308 phosphorylation at 10 mg/kg, iv administered as single dose measured after 2 hrs; assay type: functional, organism-based; parameters: dose 10 mg/kg; outline: as §4
U-87MG ATCC [37] = assay: Antitumor activity against human U87MG cells xenografted in nude mouse assessed as inhibition of S6K phosphorylation at 10 mg/kg, iv administered as single dose measured after 2 hrs; assay type: functional, organism-based; parameters: dose 10 mg/kg

**Q.** With `COC[C@H]1OC(=O)/C(=C\N(C)CCCN(C)C)C2=C(O)C(=O)C3=C([C@H](OC(C)=O)C[C@]4(C)[C@@H](OC(=O)CCCCCCC(=O)O[C@@H]5CC[C@@H](C[C@@H](C)[C@@H]6CC(=O)[C@H](C)/C=C(\C)[C@@H](O)[C@@H](OC)C(=O)[C@H](C)C[C@H](C)/C=C/C=C/C=C(\C)[C@@H](OC)C[C@@H]7CC[C@@H](C)[C@@](O)(O7)C(=O)C(=O)N7CCCC[C@H]7C(=O)O6)C[C@H]5OC)CC[C@@H]34)[C@]21C` as the molecule, how does the remaining at 0.5 h [1] read?
**A.** 71%

**Q.** What about the remaining at 1 h [2] of the same molecule?
**A.** 13%

**Q.** What about the remaining at 5 min (Homo sapiens [3]) of the same molecule?
**A.** 86%

**Q.** And the Activity (U-87MG ATCC [4])?
**A.** Dose-dependent effect

**Q.** And the remaining at 0.25 h [5]?
**A.** 39%

**Q.** And the inhibition [6]?
**A.** inactive

**Q.** What about the remaining at 0.5 h (Homo sapiens [7]) of the same molecule?
**A.** 91%

**Q.** What about the Stability (Plasma) of the same molecule?
**A.** Stable

**Q.** What about the inhibition [8] of the same molecule?
**A.** inactive

**Q.** What about the remaining at 0.5 h [9] of the same molecule?
**A.** ≥ 50%

**Q.** What about the solubility ([10]; buffer) of the same molecule?
**A.** Soluble

**Q.** And the solubility ([10]; water, read-out: solubility)?
**A.** 460 µg/mL (≈ 288 µM)

**Q.** What about the Activity (U-87MG ATCC [11]) of the same molecule?
**A.** Active

**Q.** What about the remaining at 2 h [12] of the same molecule?
**A.** 46%

**Q.** And the remaining at 1.5 h (Homo sapiens [13])?
**A.** 82%

**Q.** And the remaining at 2 h [14]?
**A.** 8%

**Q.** What about the Stability [15] of the same molecule?
**A.** Unstable

**Q.** And the remaining at 5 min [16]?
**A.** 91%

**Q.** What about the Activity (U-87MG ATCC [17]) of the same molecule?
**A.** Active

**Q.** And the remaining at 1 h [18]?
**A.** 64%

**Q.** What about the Activity (A498 [19]) of the same molecule?
**A.** Active

**Q.** What about the remaining at 1.5 h [20] of the same molecule?
**A.** 53%

**Q.** What about the Activity (U-87MG ATCC [21]) of the same molecule?
**A.** Active

**Q.** And the remaining at 1 h (Homo sapiens [22])?
**A.** 83%

**Q.** And the Activity (HT-29)?
**A.** Active

**Q.** What about the remaining at 5 min [23] of the same molecule?
**A.** 53%

**Q.** What about the Stability [24] of the same molecule?
**A.** Stable

**Q.** What about the Activity (U-87MG ATCC [25]) of the same molecule?
**A.** Active

**Q.** And the Activity (U-87MG ATCC [26])?
**A.** Active

**Q.** And the Stability [27]?
**A.** Unstable

**Q.** And the remaining at 0.5 h [28]?
**A.** ≥ 50%

**Q.** What about the remaining at 0.25 h [29] of the same molecule?
**A.** 80%

**Q.** And the remaining at 2 h (Homo sapiens [30])?
**A.** 83%

**Q.** What about the remaining at 0.5 h [31] of the same molecule?
**A.** 18%

**Q.** And the remaining at 0.25 h (Homo sapiens [32])?
**A.** 93%

**Q.** And the remaining at 1.5 h [33]?
**A.** 10%

**Q.** Which inhibition [6] does the source give for `COC[C@H]1OC(=O)/C(=C\N(C)CCCN(C)C)C2=C(O)C(=O)C3=C([C@H](OC(C)=O)C[C@]4(C)[C@@H](OC(=O)CCCCC(=O)O[C@@H]5CC[C@@H](C[C@@H](C)[C@@H]6CC(=O)[C@H](C)/C=C(\C)[C@@H](O)[C@@H](OC)C(=O)[C@H](C)C[C@H](C)/C=C/C=C/C=C(\C)[C@@H](OC)C[C@@H]7CC[C@@H](C)[C@@](O)(O7)C(=O)C(=O)N7CCCC[C@H]7C(=O)O6)C[C@H]5OC)CC[C@@H]34)[C@]21C` here?
**A.** inactive

**Q.** What about the Stability (Plasma) of the same molecule?
**A.** Stable

**Q.** What about the inhibition [8] of the same molecule?
**A.** inactive

**Q.** And the remaining at 2 h [14]?
**A.** 4%

**Q.** What about the Activity (U-87MG ATCC [25]) of the same molecule?
**A.** Active

**Q.** Which inhibition [6] does the source give for `COC[C@H]1OC(=O)/C(=C\N(C)CCCN(C)C)C2=C(O)C(=O)C3=C([C@H](OC(C)=O)C[C@]4(C)[C@@H](OC(=O)CCCCCCC(=O)O[C@H]5CC[C@H](C[C@@H](C)[C@@H]6CC(=O)[C@H](C)/C=C(\C)[C@@H](O)[C@@H](OC)C(=O)[C@H](C)C[C@H](C)/C=C/C=C/C=C(\C)[C@@H](OC)C[C@@H]7CC[C@@H](C)[C@@](O)(O7)C(=O)C(=O)N7CCCC[C@H]7C(=O)O6)CC5)CC[C@@H]34)[C@]21C` here?
**A.** inactive

**Q.** And the inhibition [8]?
**A.** inactive

**Q.** What does the source list for `CO[C@H]1C[C@@H]2CC[C@@H](C)[C@@](O)(O2)C(=O)C(=O)N2CCCC[C@H]2C(=O)O[C@H]([C@H](C)C[C@@H]2CC[C@@H](O)[C@H](OC)C2)CC(=O)[C@H](C)/C=C(\C)[C@@H](O)[C@@H](OC)C(=O)[C@H](C)C[C@H](C)/C=C/C=C/C=C/1C` [SIROLIMUS]?
**A.** Activity (U-87MG ATCC [34]): inactive; Activity (A498 [35]): Active; solubility ([10]; buffer): Insoluble; Activity (U-87MG ATCC [36]): inactive; Activity (U-87MG ATCC [37]): Active
